Where a SMILES comes first, the peptide text is derived from it. [ ]: non-standard residue; d: D form. d(β3hP) = O=C(O)C[C@H]1CCCN1; β3hP = O=C(O)C[C@@H]1CCCN1
Legend:
Assay type in all cases: functional, tissue-based
[1] = target: Delta-type opioid receptor (Mus musculus, UniProt P32300); assay: Agonist activity at delta opioid receptor in mouse vas deferens assessed as inhibition of electrically-stimulated muscle contraction
Method in brief: (§1)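 Isolated tissue bioassays used MVD for line 1 and GPI/LMMP for […]. IC50 is the mean of at least four experiments, obtained by nonlinear least-squares fitting to the Hill equation.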

Mu-type opioid receptor = Mu-type opioid receptor (Cavia porcellus, UniProt P97266); assay: Agonist activity at mu opioid receptor in guinea pig ileum assessed as inhibition of electrically-stimulated muscle contraction; method in brief: as §1
[2] = target: Delta-type opioid receptor (Mus musculus) (UniProt P32300); assay: Agonist activity at delta opioid receptor in mouse vas deferens assessed as inhibition of electrically-stimulated muscle contraction at 1 uM
Delta-type opioid receptor (Mus musculus), sequence (P32300 whole entry): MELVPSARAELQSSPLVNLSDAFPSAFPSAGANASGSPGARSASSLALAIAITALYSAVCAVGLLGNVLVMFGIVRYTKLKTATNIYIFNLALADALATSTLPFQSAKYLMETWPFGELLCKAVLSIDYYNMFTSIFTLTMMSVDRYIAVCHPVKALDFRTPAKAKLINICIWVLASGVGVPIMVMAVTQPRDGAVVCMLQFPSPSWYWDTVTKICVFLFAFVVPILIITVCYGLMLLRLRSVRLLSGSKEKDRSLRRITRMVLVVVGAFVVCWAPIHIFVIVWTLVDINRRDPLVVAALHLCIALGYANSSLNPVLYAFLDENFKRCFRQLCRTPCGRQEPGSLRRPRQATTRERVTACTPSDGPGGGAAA

Mu-type opioid receptor, sequence (P97266 whole entry): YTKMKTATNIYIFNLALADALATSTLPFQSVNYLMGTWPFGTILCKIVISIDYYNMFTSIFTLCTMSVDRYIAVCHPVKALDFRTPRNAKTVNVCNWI
Delta-type opioid receptor, sequence (P32300 whole entry): as the sequence (P32300 whole entry) above

| Structure (SMILES) | IC50 [1] [nM] | IC50 (Mu-type opioid receptor) [nM] | inhibition [2] [%] |
| --- | --- | --- | --- |
| NC(=O)[C@H](Cc1ccccc1)NC(=O)[C@H](Cc1ccccc1)NC(=O)C[C@@H]1CCCN1C(=O)[C@@H](N)Cc1ccc(O)cc1 | 1300 | 260 | – |
| NC(=O)[C@H]1CCCN1C(=O)[C@H](Cc1ccccc1)NC(=O)C[C@H]1CCCN1C(=O)[C@@H](N)Cc1ccc(O)cc1 (H-Y[d(β3hP)]F[dP]-NH2) | 96 | 17 | – |
| NC(=O)[C@H](Cc1ccccc1)NC(=O)[C@H](Cc1ccccc1)NS(=O)(=O)C[C@@H]1CCCN1C(=O)[C@@H](N)Cc1ccc(O)cc1 | 1100 | 730 | – |
| NC(=O)[C@H]1CCCN1C(=O)[C@H](Cc1ccccc1)NC(=O)C[C@@H]1CCCN1C(=O)[C@@H](N)Cc1ccc(O)cc1 (H-Y[β3hP]F[dP]-NH2) | – | 1100 | 33.7 |
| NC(=O)[C@H](Cc1ccccc1)NC(=O)[C@H](Cc1ccccc1)NC(=O)C[C@H]1CCCN1C(=O)[C@@H](N)Cc1ccc(O)cc1 | 1900 | 420 | – |
| NC(=O)[C@H](Cc1ccccc1)NC(=O)[C@H](Cc1ccccc1)NS(=O)(=O)[C@H]1CCN(C(=O)[C@@H](N)Cc2ccc(O)cc2)C1 | 530 | 260 | – |
| NC(=O)[C@H](Cc1ccccc1)NC(=O)[C@H](Cc1ccccc1)NS(=O)(=O)[C@@H]1CCN(C(=O)[C@@H](N)Cc2ccc(O)cc2)C1 | 390 | 220 | – |
| NC(=O)[C@H](Cc1ccccc1)NC(=O)[C@H](Cc1ccccc1)NS(=O)(=O)C[C@H]1CCCN1C(=O)[C@@H](N)Cc1ccc(O)cc1 | – | 2700 | 36 |

Source: ChEMBL document CHEMBL1250485, “Synthesis and activity of endomorphin-2 and morphiceptin analogues with proline surrogates in position 2” (Eur J Med Chem, 2010)
